Values after ≈ are worked out from the molar mass of the structure shown. Active and inactive are the calls of the source. No cut-off for these calls is given here.
Legend:
Staphylococcus aureus [1] = test: Antibacterial activity against Staphylococcus aureus TISTR 1466 by two-fold broth dilution method; type: functional
Salmonella typhimurium = test: Antibacterial activity against Salmonella typhimurium TISTR 292 by two-fold broth dilution method; type: functional, Salmonella enterica subsp. enterica serovar Typhimurium
Escherichia coli = test: Antibacterial activity against Escherichia coli TISTR 780 by two-fold broth dilution method; type: functional
Staphylococcus aureus [2] = test: Antibacterial activity against methicillin-resistant Staphylococcus aureus SK1 by two-fold broth dilution method; type: functional
Method in brief: (§1)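 MRSA SK1 was tested in a panel with Gram-positive S. aureus TISTR 1466 and Gram-negative E. coli TISTR 780 and S. typhimurium TISTR 292. Values are in μg/mL.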

Staphylococcus aureus [3] = test: Antibacterial activity against methicillin-resistant Staphylococcus aureus SK1 at >128 ug/mL by two-fold broth dilution method; type: functional, organism-based; method in brief: as §1
Staphylococcus aureus [4] = test: Antibacterial activity against Staphylococcus aureus TISTR 1466 at >128 ug/mL by two-fold broth dilution method; type: functional, organism-based

Compound | MIC (Staphylococcus aureus [1]) | MIC (Salmonella typhimurium; Salmonella enterica) [µg/mL] | MIC (Escherichia coli) [µg/mL] | MIC (Staphylococcus aureus [2]) [µg/mL] | MIC (Staphylococcus aureus [3]) | MIC (Staphylococcus aureus [4]) | MIC (Salmonella typhimurium; Salmonella enterica subsp. enterica serovar Typhimurium) [µg/mL]
C=C(C)CC[C@@H]1C[C@]2(CC=C(C)C)C(=O)/C(=C(\O)c3ccccc3)C(=O)[C@]3(CC=C(C)C)C[C@@]1(C)O[C@@]32O [XEROPHENONE A] | inactive | 128 (≈ 247 µM) | 128 (≈ 247 µM) | 128 (≈ 247 µM) |  |  | 
COc1c(CC=C(C)C)c(O)c2c(=O)c3ccc(O)c(OC)c3oc2c1CC=C(C)C [DOITUNGGARCINONE C] | 128 µg/mL (≈ 302 µM) |  | 128 (≈ 302 µM) | 128 (≈ 302 µM) |  |  | 
CC(C)=CCc1c2c(c3oc4c(O)ccc(O)c4c(=O)c3c1O)C=CC(C)(C)O2 [MORUSIGNIN J] | 128 µg/mL (≈ 325 µM) |  | 128 (≈ 325 µM) |  |  |  | 
C=C(C)CC[C@@H]1C[C@]23CC4C(C)(C)c5ccccc5C(=O)C45C(=O)[C@@](CC=C(C)C)(C[C@@]1(C)[C@]52O)C3=O (relative stereo) | 128 µg/mL (≈ 256 µM) | 128 (≈ 256 µM) | 128 (≈ 256 µM) |  | inactive |  | 
C=CC(C)(C)c1c2c(c(O)c3c(=O)c4ccc(O)c(OC)c4oc13)C=CC(C)(C)O2 | 2 µg/mL (≈ 4.9 µM) | 128 (≈ 313 µM) | 128 (≈ 313 µM) | 4 (≈ 9.79 µM) |  |  | 
CC(C)=CCc1c(O)c(CC=C(C)C)c2oc3c(O)ccc(O)c3c(=O)c2c1O [GARTANIN] | 128 µg/mL (≈ 323 µM) | 128 (≈ 323 µM) | 128 (≈ 323 µM) |  | inactive |  | 
COc1c(O)ccc2c(=O)c3c(O)c4c(c(CC=C(C)C)c3oc12)OC(C)(C)C=C4 |  | 128 (≈ 313 µM) | 128 (≈ 313 µM) |  | inactive | inactive | 
COc1c(CC=C(C)C)c(O)c2c(=O)c3ccc(O)c(O)c3oc2c1CC=C(C)C [DULXANTHONE B] | 32 µg/mL (≈ 78 µM) | 128 (≈ 312 µM) | 128 (≈ 312 µM) | 16 (≈ 39 µM) |  |  | 
C=CC(C)(C)c1c2c(c(O)c3c(=O)c4ccc(O)c(O)c4oc13)C=CC(C)(C)O2 [MACLURAXANTHONE] | 4 µg/mL (≈ 10.1 µM) |  | 128 (≈ 325 µM) | 4 (≈ 10.1 µM) |  |  | 
CN[C@H](CC(C)C)C(=O)N[C@H]1C(=O)N[C@@H](CC(N)=O)C(=O)N[C@H]2C(=O)N[C@H]3C(=O)N[C@H](C(=O)N[C@H](C(=O)O)c4cc(O)cc(O)c4-c4cc3ccc4O)[C@H](O)c3ccc(c(Cl)c3)Oc3cc2cc(c3O[C@@H]2O[C@H](CO)[C@@H](O)[C@H](O)[C@H]2O[C@H]2C[C@](C)(N)[C@H](O)[C@H](C)O2)Oc2ccc(cc2Cl)[C@H]1O [VANCOMYCIN] | 0.25 µg/mL (≈ 0.173 µM) |  |  |  |  |  | 
C=C(C)CC[C@@H]1C[C@@]2(CC=C(C)C)C(=O)[C@]3(CC=C(C)C)C[C@@]1(C)C2(O)/C(=C(/O)c1ccccc1)C3=O (relative stereo) | 64 µg/mL (≈ 127 µM) | 128 (≈ 255 µM) | 128 (≈ 255 µM) | 64 (≈ 127 µM) |  |  | 
GENTAMICIN |  |  | 0.25 |  |  |  | 0.125

— ChEMBL document CHEMBL2146440, “Rearranged benzophenones and prenylated xanthones from Garcinia propinqua twigs” (2012)
